Several values for one entry are separate records, joined by “and”; a condition that tells them apart may be missing. Identical values can stand only once. Each block holds one compound with its values, some of them ahead of it.
Legend:
[1] = tested on: aldehyde dehydrogenase (Saccharomyces cerevisiae); assay: In vitro inhibition of yeast aldehyde dehydrogenase; design: concentration or dose not given beside the values; conditions: concentration not given here
[2] = tested on: aldehyde dehydrogenase (Saccharomyces cerevisiae); assay: In vitro inhibition of yeast aldehyde dehydrogenase is evaluated by the formation of NADH
[3] = molecular target: T1, Aldehyde dehydrogenase, mitochondrial (Rattus norvegicus) (UniProt P11884); assay: Percent inhibition of class II aldehyde dehydrogenase in vitro in intact rat liver mitochondria; conditions: concentration not given here
T1 sequence (whole entry): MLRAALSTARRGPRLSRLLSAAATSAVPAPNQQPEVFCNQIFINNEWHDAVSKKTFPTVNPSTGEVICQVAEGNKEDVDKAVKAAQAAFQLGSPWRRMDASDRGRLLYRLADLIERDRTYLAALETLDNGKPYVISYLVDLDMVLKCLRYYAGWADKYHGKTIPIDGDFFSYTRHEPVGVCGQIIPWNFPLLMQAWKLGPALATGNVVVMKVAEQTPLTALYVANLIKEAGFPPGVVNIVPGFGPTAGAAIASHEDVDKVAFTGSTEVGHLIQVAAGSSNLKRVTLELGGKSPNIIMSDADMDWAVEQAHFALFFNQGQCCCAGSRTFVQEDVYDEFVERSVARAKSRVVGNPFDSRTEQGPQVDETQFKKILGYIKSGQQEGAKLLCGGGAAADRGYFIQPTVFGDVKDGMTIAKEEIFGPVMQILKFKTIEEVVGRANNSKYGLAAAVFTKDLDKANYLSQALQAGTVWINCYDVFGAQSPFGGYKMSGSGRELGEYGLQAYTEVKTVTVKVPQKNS
Method in brief: (§1)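 Mitochondria from overnight-fasted male rats (200–250 g). Preincubated 5 min at 37 °C, then acetaldehyde (200 nmol) added for 5 min. Quenched with cold HClO4; acetaldehyde loss read by head-space GC; Lowry protein.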

[4] = molecular target: T1, Aldehyde dehydrogenase, mitochondrial (Rattus norvegicus); assay: Percent inhibition of class II aldehyde dehydrogenase in vitro in osmotically disrupted rat liver mitochondria; conditions: concentration not given here
Method in brief: (§2)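 Liver mitochondria from overnight-fasted male rats (200–250 g), osmotically disrupted by leaving sucrose out of the medium. Preincubated 5 min at 37 °C, then acetaldehyde (200 nmol) added for 5 min. HClO4 quench; head-space GC; Lowry protein.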

[5] = molecular target: T1, Aldehyde dehydrogenase, mitochondrial (Rattus norvegicus); assay: Inhibition of class II aldehyde dehydrogenase in vitro in intact rat liver mitochondria assayed by nmol of acetaldehyde oxidized/min.mg of protein
Method in brief: as §1

[6] = molecular target: T1, Aldehyde dehydrogenase, mitochondrial (Rattus norvegicus); assay: Inhibition of class II aldehyde dehydrogenase in vitro in osmotically disrupted rat liver mitochondria assayed by nmol of acetaldehyde oxidized/min.mg of protein
Method in brief: as §2

Saccharomyces cerevisiae [7] = assay: In vitro inhibition of yeast […] at 1 uM concentration of compound
Saccharomyces cerevisiae [8] = assay: Inhibition of yeast aldehyde dehydrogenase is evaluated by formation by NADH in vitro at 10 uM concentration of compound
Method in brief: (§3)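 Commercial yeast AlDH (0.074 IU) was preincubated 10 min at 0 °C with test agent added in acetone, in 100 mM potassium phosphate pH 7.4 containing 1.0 mM NAD+. Concentration is the final level in this primary mix. A 20-µL aliquot went into 0.5 mM NAD+, 1.0 mM EDTA, 30% glycerol, 80 mM potassium phosphate pH 8.0; reaction started with benzaldehyde (0.6 µmol); NADH read at 340 nm.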

Saccharomyces cerevisiae [9] = assay: In vitro inhibition of yeast aldehyde dehydrogenase at 100 uM concentration of compound
Method in brief: as §3

Saccharomyces cerevisiae [10] = assay: In vitro inhibition of yeast […] is evaluated by the formation of NADH at 100 uM concentration of compound
Method in brief: as §3

Saccharomyces cerevisiae [11] = assay: In vitro inhibition of yeast […] at 100 uM concentration of compound
Saccharomyces cerevisiae [12] = assay: Inhibition of yeast […] is evaluated by formation by NADH in vitro at 10 uM concentration of compound
Method in brief: as §3

inhibition [1]: 100%
ALDH activity (NADH formation rate) [2]: 0 nM/min
Structure (SMILES): CCCNC(=O)N(CC(C)C)S(=O)(=O)c1ccc(Cl)cc1

inhibition [1]: 100%
ALDH activity (NADH formation rate) [2]: 0 nM/min
Structure (SMILES): CCCNC(=O)N(CC(C)(C)C)S(=O)(=O)c1ccc(Cl)cc1

inhibition [1]: 98.6%
ALDH activity (NADH formation rate) [2]: 1.4 nM/min
Structure (SMILES): CCCNC(=O)N(CC)S(=O)(=O)c1ccc(Cl)cc1

inhibition [1]: 100%
ALDH activity (NADH formation rate) [2]: 0 nM/min
Structure (SMILES): CCCNC(=O)N(C(C)C)S(=O)(=O)c1ccc(Cl)cc1

inhibition [1]: 91.1%
ALDH activity (NADH formation rate) [2]: 1.3 nM/min
Structure (SMILES): CCCNC(=O)N(CCC)S(=O)(=O)c1ccc(Cl)cc1

The next lines start with the compound.

Structure (SMILES): CCN(C(=O)NC(C)(C)C)S(=O)(=O)c1ccc(Cl)cc1
inhibition [1]: 97.3%
ALDH activity (NADH formation rate) [2]: 2.7 nM/min

Structure (SMILES): CCCNC(=O)N(C)S(=O)(=O)c1ccc(Cl)cc1
inhibition [3]: 48.9%
inhibition [4]: 73.7%
inhibition [1]: 99.6%
AIDH activity [5]: 13.4 nM/min
ALDH activity (NADH formation rate) [2]: 0.6 nM/min
AIDH activity [6]: 19 nM/min

Structure (SMILES): CCCNC(=O)N(C(C)(C)C)S(=O)(=O)c1ccc(Cl)cc1
inhibition [1]: 100%
ALDH activity (NADH formation rate) [2]: 0 nM/min

Structure (SMILES): CCCNC(=O)NS(=O)(=O)c1ccc(Cl)cc1
inhibition [3]: 0%
inhibition [4]: 0%
AIDH activity [5]: 28.3 nM/min
AlDH activity [6]: 73.8 nmol/min/mg

Structure (SMILES): O=C=NC1CCCCC1
inhibition (Saccharomyces cerevisiae [7]): 12.1%
AIDH activity (Saccharomyces cerevisiae [8]): 0.5 nM/min
inhibition (Saccharomyces cerevisiae [9]): 100%
AIDH activity (Saccharomyces cerevisiae [10]): 0 nM/min
inhibition (Saccharomyces cerevisiae [11]): 96.5%
AIDH activity (Saccharomyces cerevisiae [12]): 12.4 nM/min

Structure (SMILES): CCCCN(C(=O)NCCC)S(=O)(=O)c1ccc(Cl)cc1
inhibition [1]: 100%
ALDH activity (NADH formation rate) [2]: 0 nM/min

Structure (SMILES): CCCCN=C=O
inhibition (Saccharomyces cerevisiae [7]): 20.8%
AIDH activity (Saccharomyces cerevisiae [8]): 0.2 nM/min
inhibition (Saccharomyces cerevisiae [9]): 100%
AIDH activity (Saccharomyces cerevisiae [10]): 0 nM/min
inhibition (Saccharomyces cerevisiae [11]): 98.9%
AIDH activity (Saccharomyces cerevisiae [12]): 11.2 nM/min

Structure (SMILES): CCCOC(=O)N(CC)S(=O)(=O)c1ccc(Cl)cc1
inhibition [1]: 1.4%
ALDH activity (NADH formation rate) [2]: 14.6 nM/min

Structure (SMILES): CCCN(C)C(=O)NS(=O)(=O)c1ccc(Cl)cc1
inhibition [1]: 0%
ALDH activity (NADH formation rate) [2]: 15 nM/min

Structure (SMILES): CCCN=C=O
inhibition (Saccharomyces cerevisiae [7]): 8.8%
AIDH activity (Saccharomyces cerevisiae [10]): 0 nM/min
inhibition (Saccharomyces cerevisiae [11]): 100% and 98.5%

Source: ChEMBL document CHEMBL1124498
